Results from ChEMBL document CHEMBL2086304, “Synthesis and in vitro antimycobacterial and isocitrate lyase inhibition properties of novel 2-methoxy-2'-hydroxybenzanilides, their thioxo analogues and benzoxazoles” (Eur J Med Chem, 2012).
≈ marks a conversion by molar mass, not a printed value.

System: Mycobacterium avium
Assay: Antimycobacterial activity against isoniazid resistance Mycobacterium avium 330/88 after 21 days by micromethod
Type: functional
Settings: 330/88, 504 h
Outline: (§1)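 Inocula: M. tuberculosis My 331/88 at 10^-3 dilution, M. avium My 330/88 at 10^-5, M. kansasii My 235/80 and clinical isolate 6509/96 at 10^-4. Compounds added in DMSO at 1000 down to 0.5 (twofold series). Read at 14 and 21 days, plus 7 days for M. kansasii. MIC taken as lowest concentration inhibiting growth.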

SMILES	MIC [µM]
COc1ccc(Cl)cc1C(=S)Nc1cc(Cl)ccc1O	32 (≈ 10.5 µg/mL)
COc1ccc(Cl)cc1C(=S)Nc1ccc(Br)cc1O	125 (≈ 46.6 µg/mL)
COc1cc(Cl)ccc1C(=O)Nc1cc(Cl)c(Cl)cc1O	> 1000
COc1ccc(Cl)cc1C(=S)Nc1cc(Cl)c(Cl)cc1O	62.5 (≈ 22.7 µg/mL)
COc1cc(Cl)ccc1C(=O)Nc1ccc(Br)cc1O	125 (≈ 44.6 µg/mL)

System: Mycobacterium avium
Assay: Antimycobacterial activity against isoniazid resistance Mycobacterium avium 330/88 after 14 days by micromethod
Type: functional
Settings: 330/88, 336 h
Outline: as §1

SMILES	MIC [µM]
COc1ccc(Cl)cc1C(=S)Nc1cc(Cl)ccc1O	32 (≈ 10.5 µg/mL)
COc1ccc(Cl)cc1C(=S)Nc1ccc(Br)cc1O	62.5 (≈ 23.3 µg/mL)
COc1cc(Cl)ccc1C(=O)Nc1cc(Cl)c(Cl)cc1O	> 1000
COc1ccc(Cl)cc1C(=S)Nc1cc(Cl)c(Cl)cc1O	62.5 (≈ 22.7 µg/mL)
COc1cc(Cl)ccc1C(=O)Nc1ccc(Br)cc1O	125 (≈ 44.6 µg/mL)

System: HepG2
Assay: Cytotoxicity against human HepG2 cells after 24 hrs by CellTiter-96 cell viability assay
Type: functional, cell-based
Settings: HepG2, 24 h
Outline: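 Hep G2 human hepatic cells (passage 12), 10,000 per well, grown 24 h at 37 °C, 5% CO2 in MEM with 1% glutamine, 10% FBS and 1% nonessential amino acids. Compounds in DMSO at eight increasing concentrations, quadruplicate, 24 h at 37 °C. Kit reagent added, 1.5 h at 37 °C, absorbance 490 nm. IC50 is the concentration reducing viability to 50% of control.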

SMILES	IC50 [µM]
COc1ccc(Cl)cc1C(=S)Nc1cc(Cl)ccc1O	8.6
COc1ccc(Cl)cc1C(=S)Nc1ccc(Br)cc1O	7.6
COc1cc(Cl)ccc1C(=O)Nc1cc(Cl)c(Cl)cc1O	11.5
COc1ccc(Cl)cc1C(=S)Nc1cc(Cl)c(Cl)cc1O	3.72
COc1cc(Cl)ccc1C(=O)Nc1ccc(Br)cc1O	46.6

System: Mycobacterium tuberculosis
Assay: Antimycobacterial activity against Mycobacterium tuberculosis 331/88 after 21 days by micromethod
Type: functional
Settings: 331/88, 504 h
Outline: as §1

SMILES	MIC [µM]
COc1ccc(Cl)cc1C(=S)Nc1cc(Cl)ccc1O	32 (≈ 10.5 µg/mL)
COc1ccc(Cl)cc1C(=S)Nc1ccc(Br)cc1O	32 (≈ 11.9 µg/mL)
COc1cc(Cl)ccc1C(=O)Nc1cc(Cl)c(Cl)cc1O	500 (≈ 173 µg/mL)
COc1ccc(Cl)cc1C(=S)Nc1cc(Cl)c(Cl)cc1O	32 (≈ 11.6 µg/mL)
COc1cc(Cl)ccc1C(=O)Nc1ccc(Br)cc1O	125 (≈ 44.6 µg/mL)

Biological target: T1, Isocitrate lyase (Mycobacterium tuberculosis) (UniProt P9WKK7)
T1 sequence (whole entry): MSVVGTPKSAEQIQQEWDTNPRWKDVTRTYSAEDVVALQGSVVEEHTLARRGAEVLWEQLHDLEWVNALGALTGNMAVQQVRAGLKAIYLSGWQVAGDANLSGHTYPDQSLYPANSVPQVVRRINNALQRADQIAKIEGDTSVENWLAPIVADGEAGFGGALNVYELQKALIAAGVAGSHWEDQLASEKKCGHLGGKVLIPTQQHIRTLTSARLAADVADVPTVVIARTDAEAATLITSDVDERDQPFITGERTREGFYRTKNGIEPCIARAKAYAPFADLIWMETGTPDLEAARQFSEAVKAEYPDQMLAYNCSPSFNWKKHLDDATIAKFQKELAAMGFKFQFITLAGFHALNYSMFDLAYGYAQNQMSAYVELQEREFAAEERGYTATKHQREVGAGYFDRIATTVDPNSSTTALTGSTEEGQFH
Assay: Inhibition of Mycobacterium tuberculosis H37Rv isocitrate lyase expressed in Escherichia coli HB101 at 10 umol/L
Settings: not given
Outline: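 Isocitrate lyase assayed per Dixon–Kornberg in 96-well format. Buffer: 50 mmol/L KH2PO4, 4 mmol/L MgCl2, 4 mmol/L phenylhydrazine, 12 mmol/L cysteine, pH 7.0. Glyoxylate phenylhydrazone read at 324 nm. Compounds added in DMSO, with DMSO-alone inhibition subtracted.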

SMILES	inhibition [%]
COc1ccc(Cl)cc1C(=S)Nc1cc(Cl)ccc1O	0
COc1ccc(Cl)cc1C(=S)Nc1ccc(Br)cc1O	7
COc1cc(Cl)ccc1C(=O)Nc1cc(Cl)c(Cl)cc1O	0
COc1ccc(Cl)cc1C(=S)Nc1cc(Cl)c(Cl)cc1O	9
COc1cc(Cl)ccc1C(=O)Nc1ccc(Br)cc1O	0

System: Mycobacterium kansasii
Assay: Antimycobacterial activity against Mycobacterium kansasii 6509/96 clinical isolate after 14 days by micromethod
Type: functional
Settings: 6509/96, 336 h
Outline: as §1

SMILES	MIC [µM]
COc1ccc(Cl)cc1C(=S)Nc1cc(Cl)ccc1O	32 (≈ 10.5 µg/mL)
COc1ccc(Cl)cc1C(=S)Nc1ccc(Br)cc1O	32 (≈ 11.9 µg/mL)
COc1cc(Cl)ccc1C(=O)Nc1cc(Cl)c(Cl)cc1O	250 (≈ 86.6 µg/mL)
COc1ccc(Cl)cc1C(=S)Nc1cc(Cl)c(Cl)cc1O	32 (≈ 11.6 µg/mL)
COc1cc(Cl)ccc1C(=O)Nc1ccc(Br)cc1O	125 (≈ 44.6 µg/mL)

System: Mycobacterium kansasii
Assay: Antimycobacterial activity against isoniazid resistance Mycobacterium kansasii 225/80 after 14 days by micromethod
Type: functional
Settings: 225/80, 336 h

SMILES	MIC [µM]
COc1ccc(Cl)cc1C(=S)Nc1cc(Cl)ccc1O	8 (≈ 2.63 µg/mL)
COc1ccc(Cl)cc1C(=S)Nc1ccc(Br)cc1O	32 (≈ 11.9 µg/mL)
COc1cc(Cl)ccc1C(=O)Nc1cc(Cl)c(Cl)cc1O	500 (≈ 173 µg/mL)
COc1ccc(Cl)cc1C(=S)Nc1cc(Cl)c(Cl)cc1O	62.5 (≈ 22.7 µg/mL)
COc1cc(Cl)ccc1C(=O)Nc1ccc(Br)cc1O	125 (≈ 44.6 µg/mL)

System: not listed separately
Assay: Selectivity index, ratio of IC50 for human HepG2 cells to MIC for Mycobacterium tuberculosis 331/88 after 14 days
Type: functional
Settings: not given
Outline: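 Cytotoxicity in Hep G2 cells (passage 12), 10,000 cells/well, in MEM with 10% FBS, 1% glutamine and 1% nonessential amino acids. Cells preincubated 24 h, 37 °C, 5% CO2. Compounds in DMSO at eight concentrations in quadruplicate, 24 h. MTS-type reagent added for 1.5 h, A490 read, IC50 taken at 50% viability. SI = this IC50 over the 14-day M. tuberculosis MIC.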

SMILES	Selectivity Index
COc1ccc(Cl)cc1C(=S)Nc1cc(Cl)ccc1O	0.54
COc1ccc(Cl)cc1C(=S)Nc1ccc(Br)cc1O	0.24
COc1cc(Cl)ccc1C(=O)Nc1cc(Cl)c(Cl)cc1O	0.02
COc1ccc(Cl)cc1C(=S)Nc1cc(Cl)c(Cl)cc1O	0.23
COc1cc(Cl)ccc1C(=O)Nc1ccc(Br)cc1O	0.37

System: Mycobacterium kansasii
Assay: Antimycobacterial activity against isoniazid resistance Mycobacterium kansasii 225/80 after 21 days by micromethod
Type: functional
Settings: 225/80, 504 h

SMILES	MIC [µM]
COc1ccc(Cl)cc1C(=S)Nc1cc(Cl)ccc1O	16 (≈ 5.25 µg/mL)
COc1ccc(Cl)cc1C(=S)Nc1ccc(Br)cc1O	62.5 (≈ 23.3 µg/mL)
COc1cc(Cl)ccc1C(=O)Nc1cc(Cl)c(Cl)cc1O	500 (≈ 173 µg/mL)
COc1ccc(Cl)cc1C(=S)Nc1cc(Cl)c(Cl)cc1O	62.5 (≈ 22.7 µg/mL)
COc1cc(Cl)ccc1C(=O)Nc1ccc(Br)cc1O	125 (≈ 44.6 µg/mL)

System: Mycobacterium tuberculosis
Assay: Antimycobacterial activity against Mycobacterium tuberculosis 331/88 after 14 days by micromethod
Type: functional
Settings: 331/88, 336 h
Outline: as §1

SMILES	MIC [µM]
COc1ccc(Cl)cc1C(=S)Nc1cc(Cl)ccc1O	16 (≈ 5.25 µg/mL)
COc1ccc(Cl)cc1C(=S)Nc1ccc(Br)cc1O	32 (≈ 11.9 µg/mL)
COc1cc(Cl)ccc1C(=O)Nc1cc(Cl)c(Cl)cc1O	500 (≈ 173 µg/mL)
COc1ccc(Cl)cc1C(=S)Nc1cc(Cl)c(Cl)cc1O	16 (≈ 5.8 µg/mL)
COc1cc(Cl)ccc1C(=O)Nc1ccc(Br)cc1O	125 (≈ 44.6 µg/mL)

System: Mycobacterium kansasii
Assay: Antimycobacterial activity against isoniazid resistance Mycobacterium kansasii 225/80 after 7 days by micromethod
Type: functional
Settings: 225/80, 168 h

SMILES	MIC [µM]
COc1ccc(Cl)cc1C(=S)Nc1cc(Cl)ccc1O	8 (≈ 2.63 µg/mL)
COc1ccc(Cl)cc1C(=S)Nc1ccc(Br)cc1O	16 (≈ 5.96 µg/mL)
COc1cc(Cl)ccc1C(=O)Nc1cc(Cl)c(Cl)cc1O	500 (≈ 173 µg/mL)
COc1ccc(Cl)cc1C(=S)Nc1cc(Cl)c(Cl)cc1O	32 (≈ 11.6 µg/mL)
COc1cc(Cl)ccc1C(=O)Nc1ccc(Br)cc1O	125 (≈ 44.6 µg/mL)

System: Mycobacterium kansasii
Assay: Antimycobacterial activity against Mycobacterium kansasii 6509/96 clinical isolate after 21 days by micromethod
Type: functional
Settings: 6509/96, 504 h
Outline: as §1

SMILES	MIC [µM]
COc1ccc(Cl)cc1C(=S)Nc1cc(Cl)ccc1O	32 (≈ 10.5 µg/mL)
COc1ccc(Cl)cc1C(=S)Nc1ccc(Br)cc1O	32 (≈ 11.9 µg/mL)
COc1cc(Cl)ccc1C(=O)Nc1cc(Cl)c(Cl)cc1O	250 (≈ 86.6 µg/mL)
COc1ccc(Cl)cc1C(=S)Nc1cc(Cl)c(Cl)cc1O	62.5 (≈ 22.7 µg/mL)
COc1cc(Cl)ccc1C(=O)Nc1ccc(Br)cc1O	125 (≈ 44.6 µg/mL)

System: Mycobacterium kansasii
Assay: Antimycobacterial activity against Mycobacterium kansasii 6509/96 clinical isolate after 7 days by micromethod
Type: functional
Settings: 6509/96, 168 h
Outline: as §1

SMILES	MIC [µM]
COc1ccc(Cl)cc1C(=S)Nc1cc(Cl)ccc1O	16 (≈ 5.25 µg/mL)
COc1ccc(Cl)cc1C(=S)Nc1ccc(Br)cc1O	16 (≈ 5.96 µg/mL)
COc1cc(Cl)ccc1C(=O)Nc1cc(Cl)c(Cl)cc1O	250 (≈ 86.6 µg/mL)
COc1ccc(Cl)cc1C(=S)Nc1cc(Cl)c(Cl)cc1O	16 (≈ 5.8 µg/mL)
COc1cc(Cl)ccc1C(=O)Nc1ccc(Br)cc1O	125 (≈ 44.6 µg/mL)
